Reference: ChEMBL document CHEMBL4219175, “Synthesis and biological evaluation of aminothiazoles against Histoplasma capsulatum and Cryptococcus neoformans” (Bioorg Med Chem, 2018)
Values after ≈ are worked out from the molar mass of the structure shown.

Key:
Histoplasma capsulatum [1] = experiment: Antifungal activity against Histoplasma capsulatum G217B ATCC 26032 at pH 7 measured over 5 days; format: functional, organism-based; conditions: G217B ATCC 26032, 120 h
Method in brief: (§1)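 Yeasts pre-grown in HMM (37 °C, 5% CO2) to exponential phase, counted by hemacytometer, diluted into RPMI buffered with 25 mM HEPES (pH 7.0) or 25 mM MOPS (pH 5.0) at 5 x 10^5 per well; two-fold dilutions 40 to 0.078 µM, 37 °C, agitated twice daily. A595 read over 5 days, normalized to DMSO controls; 4-day data fitted by 4-parameter regression for IC50; MIC = ≤10% growth.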

Cryptococcus neoformans [2] = experiment: Antifungal activity against wild type fluconazole-sensitive Cryptococcus neoformans serotype A H99 at pH 7 measured over 4 days; format: functional, organism-based; conditions: var grubii H99 , 96 h
Method in brief: (§2)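 YPD-grown exponential-phase yeasts, hemacytometer-counted, diluted into RPMI buffered to pH 7.0 with 25 mM HEPES (or pH 5.0 with […] for pH comparison) at 2 x 10^3 per well; two-fold series 40 to 0.078 µM, 37 °C, agitated twice daily. A595 followed over 4 days versus DMSO controls; day-3 turbidity fitted by 4-parameter regression for IC50; MIC = growth ≤10% of untreated.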

P388D1 = experiment: Cytotoxicity against mouse P388D1 cells assessed as reduction in cell viability after 72 hrs by resazurin-based fluorescence assay; conditions: P388D1, 72 h
Method in brief: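 P388D1 cells in Ham's F-12 + 10% FBS + 2 mM L-glutamine seeded at 5 x 10^3 per well, adhered overnight, exposed to compounds 80 to 0.3 µM for 72 h. Viability read as resorufin fluorescence (530/590 nm) after 0.1 mM resazurin, pre-saturation time points, versus untreated cells; three biological replicates; IC50 by non-linear regression.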

[3] = Therapeutic index, ratio of IC50 for mouse P388D1 cells to IC50 for Histoplasma capsulatum G217B ATCC 26032; format: toxicity; conditions: read-out: Ratio IC50
Method in brief: (§3)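 Ratio of P388D1 IC50 (72 h resazurin viability, 80 to 0.3 µM) to yeast IC50 from RPMI/HEPES pH 7.0 broth dilution with A595 turbidity and 4-parameter regression.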

[4] = Therapeutic index, ratio of IC50 for mouse P388D1 cells to IC50 for wild type Cryptococcus neoformans serotype A H99; format: toxicity; conditions: read-out: Ratio IC50; method in brief: as §3
Cryptococcus neoformans [5] = experiment: Antifungal activity against wild-type fluconazole-sensitive Cryptococcus neoformans serotype D B3501 measured over 4 days; format: functional, organism-based; conditions: B3501, 96 h; method in brief: as §2
Cryptococcus neoformans [6] = experiment: Antifungal activity against fluconazole-resistant Cryptococcus neoformans serotype A TES9 harboring erg11 mutant measured over 4 days; format: functional, organism-based; conditions: TES9, 96 h; method in brief: as §2
Cryptococcus neoformans [7] = experiment: Antifungal activity against fluconazole-resistant Cryptococcus neoformans serotype A MRL862 harboring erg11 mutant measured over 4 days; format: functional, organism-based; conditions: MRL862, 96 h; method in brief: as §2
Histoplasma capsulatum [8] = experiment: Antifungal activity against RFP expressing Histoplasma capsulatum infected in LacZ-expressing mouse P388D1 cells incubated for 6 days measured daily by fluorescence assay; format: functional, organism-based
Method in brief: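 LacZ-expressing P388D1 macrophages (3x10^4 per well, adhered 3 h) infected with RFP Histoplasma yeasts at MOI 1:2 for 3 h, medium replaced with F-12 + 10% serum, overnight at 37 °C, then compound gradient added for 6 days. RFP fluorescence (530/590 nm) read daily; day-4 values relative to untreated infected cells fitted by non-linear regression; triplicate.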

[9] = Aqueous solubility of the compound at pH 5; format: physicochemical; conditions: aqueous medium
[10] = Aqueous solubility of the compound at pH 7; format: physicochemical; conditions: aqueous medium
[11] = Ratio of aqueous solubility at pH 5 to aqueous solubility at pH 7; format: physicochemical; conditions: buffer
Histoplasma capsulatum [12] = experiment: Antifungal activity against Histoplasma capsulatum G217B ATCC 26032 at pH 5 measured over 5 days; format: functional, organism-based; conditions: G217B ATCC 26032, 120 h; method in brief: as §1
Cryptococcus neoformans [13] = experiment: Antifungal activity against wild type fluconazole-sensitive Cryptococcus neoformans serotype A H99 at pH 5 measured over 4 days; format: functional, organism-based; conditions: var grubii H99 , 96 h; method in brief: as §2
Histoplasma capsulatum [14] = experiment: Fungistatic activity against Histoplasma capsulatum OSU76 after 2 to 24 hrs by colony forming assay; format: functional, organism-based
[15] = Therapeutic index, ratio of IC50 for mouse P388D1 cells to IC50 for Histoplasma capsulatum OSU76; format: toxicity; conditions: read-out: Ratio IC50
Cryptococcus neoformans [16] = experiment: Antifungal activity against Cryptococcus neoformans TDY271 after 72 hrs by microdilution assay; format: functional, organism-based; conditions: TDY271, 72 h

Compound	IC50 (Histoplasma capsulatum [1])	MIC90 (Histoplasma capsulatum [1])	IC50 (Cryptococcus neoformans [2])	MIC90 (Cryptococcus neoformans [2])	IC50 (P388D1)	selectivity ratio [3]	selectivity ratio [4]	solubility [9]	solubility [10]	Ratio [11]	IC50 (Histoplasma capsulatum [12])	MIC90 (Histoplasma capsulatum [12])	IC50 (Cryptococcus neoformans [13])	MIC90 (Cryptococcus neoformans [13])	further results
O=C(Nc1ncc(Cc2cccc3ccccc23)s1)C1CCCCC1	0.48 µM	1.25 µM (≈ 0.438 µg/mL)	0.67 µM	1.25 µM (≈ 0.438 µg/mL)	> 40 µM	> 83	> 60	4 µg/mL (≈ 11.4 µM)	4 µg/mL (≈ 11.4 µM)	1	6.75 µM	10 µM (≈ 3.5 µg/mL)	3.04 µM	5 µM (≈ 1.75 µg/mL)	IC50 (Cryptococcus neoformans [5]): 0.18 µM; MIC90 (Cryptococcus neoformans [5]): 0.63 µM (≈ 0.221 µg/mL); IC50 (Cryptococcus neoformans [6]): 0.2 µM; MIC90 (Cryptococcus neoformans [6]): 0.63 µM (≈ 0.221 µg/mL); IC50 (Cryptococcus neoformans [7]): 0.23 µM; MIC90 (Cryptococcus neoformans [7]): 0.63 µM (≈ 0.221 µg/mL); MIC (Histoplasma capsulatum [8]; 144 h): 2.5 µM (≈ 0.876 µg/mL); IC50 (Histoplasma capsulatum [8]; P388D1, 144 h): 1.26 µM; IC50 (Histoplasma capsulatum [14]): 0.87 µM; selectivity ratio [15]: 63; IC50 (Cryptococcus neoformans [16]): 1.25 µM
O=C(Nc1ncc(Cc2ccccn2)s1)C1CCCCC1	18.3 µM	40 µM (≈ 12.1 µg/mL)	7.17 µM	20 µM (≈ 6.03 µg/mL)	> 40 µM	> 2	> 6	480 µg/mL (≈ 1590 µM)	340 µg/mL (≈ 1130 µM)	1.4	> 20 µM	> 40 µM	15.6 µM	> 40 µM	
